Source: PMC9896656 (Investigational new drugs, 2022)
Where two headings read alike, the source gives them in different places. Residues, ends and D or L forms follow the SMILES beside them. *: point of attachment. Cbz = O=C(OCc1ccccc1)*

Key:
[1] = tested on: PANC-1; assay: Differential nuclear staining; type: cell-based; conditions: Homo sapiens, PANC-1, 48 h
Method in brief: (§1)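 Cells were seeded at 10,000/well in 96-well plates; adherent lines attached overnight. A 0.1–5 μM gradient was applied for 48 h, with 1% DMSO, 1 mM H2O2 and untreated wells. PI and Hoechst 33342 (5 μg/ml each) were added 2 h before reading at 37°C. Wells were imaged to separate dead from total nuclei. CC50 was obtained by linear interpolation of the dose-response. Selectivity index uses Hs-27 as the non-cancer reference.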

[2] = Differential nuclear staining; type: cell-based; conditions: human, Hs-27 cells (non-cancerous reference) versus PANC-1 cells
Method in brief: as §1

[3] = tested on: CEM cells; assay: Mitochondrial membrane potential; type: cell-based, human; conditions: 6 h, CC50 and twice the CC50, vs untreated and DMSO
[4] = tested on: caspase-3/7 in CEM cells; assay: Caspase-3/7 activation; type: cell-based, human; conditions: 7.5 h, CC50 and twice the CC50, vs vehicle control (1% DMSO)
[5] = tested on: MDA-MB-231; assay: Differential nuclear staining; type: cell-based; conditions: Homo sapiens, MDA-MB-231, 48 h
Method in brief: as §1

[6] = Differential nuclear staining; type: cell-based; conditions: human
Method in brief: as §1

[7] = Differential nuclear staining; type: cell-based; conditions: human, CCD-112-CoN cells (non-cancerous colon fibroblasts)
Method in brief: as §1

[8] = Differential nuclear staining; type: cell-based; conditions: human, Hs-27 cells (non-cancerous reference) versus MM1 S cells
Method in brief: as §1

[9] = tested on: MM1 S; assay: Differential nuclear staining; type: cell-based; conditions: Homo sapiens, MM1.S, 48 h
Method in brief: as §1

[10] = tested on: HL-60; assay: Differential nuclear staining; type: cell-based; conditions: Homo sapiens, HL-60, 48 h
Method in brief: as §1

[11] = Differential nuclear staining; type: cell-based; conditions: human, Hs-27 cells (non-cancerous reference) versus HL-60 cells
Method in brief: as §1

[12] = tested on: MM1 R; assay: Differential nuclear staining; type: cell-based; conditions: Homo sapiens, MM.1R, 48 h
Method in brief: as §1

[13] = Differential nuclear staining; type: cell-based; conditions: human, Hs-27 cells (non-cancerous reference) versus MM1 R cells
Method in brief: as §1

[14] = Differential nuclear staining; type: cell-based; conditions: human, Hs-27 cells (non-cancerous reference) versus PC-3 cells
Method in brief: as §1

[15] = tested on: PC-3; assay: Differential nuclear staining; type: cell-based; conditions: Homo sapiens, PC-3, 48 h
Method in brief: as §1

[16] = tested on: CEM; assay: Differential nuclear staining; type: cell-based, human; conditions: CEM; concentration used for cell cycle analysis
[17] = Differential nuclear staining; type: cell-based, human; conditions: human, Hs-27 cells (non-cancerous reference) versus CEM cells
[18] = tested on: RPMI-8226; assay: Differential nuclear staining; type: cell-based; conditions: Homo sapiens, RPMI-8226, 48 h
Method in brief: as §1

[19] = Differential nuclear staining; type: cell-based; conditions: human, Hs-27 cells (non-cancerous reference) versus RPMI-8226 cells
Method in brief: as §1

[20] = tested on: COLO 205 cells; assay: Mitochondrial membrane potential; type: cell-based, human; conditions: COLO 205, 6 h, CC50 and twice the CC50, vs untreated and DMSO
[21] = tested on: RAMOS; assay: Differential nuclear staining; type: cell-based; conditions: Homo sapiens, Ramos, 48 h
Method in brief: as §1

[22] = Differential nuclear staining; type: cell-based; conditions: human, Hs-27 cells (non-cancerous reference) versus RAMOS cells
Method in brief: as §1

[23] = Differential nuclear staining; type: cell-based; conditions: human; for selectivity ratio at 48 h: Hs-27 cells (non-cancerous reference) versus MCF-10 A cells; for CC50 at 48 h: MCF-10 A cells (breast epithelial)
Method in brief: as §1

[24] = tested on: CEM cells; assay: Cell cycle profile analysis; type: cell-based, human; conditions: CC20, 72 h
[25] = tested on: COLO 205; assay: Differential nuclear staining; type: cell-based, human; conditions: for CC20: COLO 205, concentration used for cell cycle analysis; for CC50: Homo sapiens
[26] = Differential nuclear staining; type: cell-based, human; conditions: human, Hs-27 cells (non-cancerous reference) versus COLO 205 cells
[27] = tested on: caspase-3/7 in COLO 205 cells; assay: Caspase-3/7 activation; type: cell-based, human; conditions: COLO 205, 7.5 h, CC50 and twice the CC50, vs vehicle control (1% DMSO)
[28] = tested on: COLO 205 cells; assay: Reactive oxygen species accumulation; type: cell-based, human; conditions: COLO 205, 6 h, compared with DMSO-treated cells
[29] = tested on: U266; assay: Differential nuclear staining; type: cell-based; conditions: Homo sapiens, U-266, 48 h
Method in brief: as §1

[30] = Differential nuclear staining; type: cell-based; conditions: human, Hs-27 cells (non-cancerous reference) versus U266 cells
Method in brief: as §1

[31] = tested on: CEM cells; assay: Reactive oxygen species accumulation; type: cell-based, human; conditions: 6 h, compared with DMSO-treated cells
[32] = tested on: CEM cells; assay: Annexin V-FITC/PI apoptosis/necrosis assay; type: cell-based, human; conditions: 24 h, 2x CC50, compared to DMSO solvent control
[33] = tested on: HT-29; assay: Differential nuclear staining; type: cell-based; conditions: Homo sapiens, HT-29, 48 h
Method in brief: as §1

[34] = Differential nuclear staining; type: cell-based; conditions: human, Hs-27 cells (non-cancerous reference) versus HT-29 cells
Method in brief: as §1

[35] = tested on: poly-ubiquitinated proteins in COLO 205 cells; assay: Western blot of poly-ubiquitinated proteins; type: cell-based, human; conditions: COLO 205, 8 h, 2X CC50
Method in brief: (§2)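 3,000,000 cells per T-25 flask in 10 ml RPMI were treated 8 h at twice the CC50, with MG-132 and 0.3% PEG-400 vehicle controls. Cells were PBS-washed and lysed by boiling 15 min in 2x Laemmli buffer. 100 μg protein was run on 7% SDS-PAGE and transferred to PVDF. Blots were blocked overnight in 5% milk, then probed with mouse anti-ubiquitin (1 h) and HRP anti-mouse (1:10,000, 1 h). ECL imaging and densitometry followed.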

[36] = tested on: COLO 205 cells; assay: Cell cycle profile analysis; type: cell-based, human; conditions: COLO 205, CC20, 72 h
[37] = Differential nuclear staining; type: cell-based; conditions: human, HS-27 cells (normal foreskin, non-cancer)
Method in brief: as §1

[38] = tested on: COLO 205 cells; assay: Annexin V-FITC/PI apoptosis/necrosis assay; type: cell-based, human; conditions: COLO 205, 24 h, 2x CC50, compared to DMSO solvent control
[39] = tested on: poly-ubiquitinated proteins in CEM cells; assay: Western blot of poly-ubiquitinated proteins; type: cell-based, human; conditions: 8 h, in comparison to COLO 205
Method in brief: as §2

[40] = tested on: CEM and COLO 205 cells; conditions: 1 mM positive control, 24 h; cell line not stated
[41] = COLO 205, 24 h, read-out: 24 h CC50

O=C1C(=Cc2ccc(Cl)c(Cl)c2)CN(C(=O)C(Cl)Cl)CC1=Cc1ccc(Cl)c(Cl)c1 [compound 2610, 1-dichloroacetyl-3,5-bis(3,4-dichlorobenzylidene)-4-piperidone]
CC50 [1]: 414 nM
selectivity ratio at 48 h [2]: 0.48
mitochondrial depolarization [3]: significant mitochondrial depolarization
caspase-3/7 activation [4]: significant caspase-3/7 activation
CC50 [5]: 121 nM
selectivity ratio at 48 h [6]: 1.65
CC50 at 48 h [7]: 176 nM
selectivity ratio at 48 h [8]: 7.66
CC50 [9]: 26.1 nM
CC50 [10]: 24 nM
selectivity ratio at 48 h [11]: 8.33
CC50 [12]: 9 nM
selectivity ratio at 48 h [13]: 22.2
selectivity ratio at 48 h [14]: 0.44
CC50 [15]: 446 nM
CC20 [16]: 37.2 nM
selectivity ratio at 48 h [17]: 6.66
CC50 [18]: 334 nM
selectivity ratio at 48 h [19]: 0.599
mitochondrial depolarization [20]: significant mitochondrial depolarization
CC50 [21]: 36 nM
selectivity ratio at 48 h [22]: 5.55
selectivity ratio at 48 h [23]: 1.66
CC50 at 48 h [23]: 120 nM
DNA fragmentation (sub G0/G1) [24]: caused DNA fragmentation on both cell lines
CC20 [25]: 1516.4 nM
CC50 [25, 41]: 3790 nM
CC50 ([25]; COLO 205, 48 h): 1660 nM
selectivity ratio at 48 h [26]: 0.12
caspase-3/7 activation [27]: significant caspase-3/7 activation
ROS accumulation [28]: Significant ROS
CC50 [29]: 762 nM
selectivity ratio at 48 h [30]: 0.26
ROS accumulation [31]: Significant ROS
PS externalization (Annexin V-FITC positive cells) [32]: significant PS externalization
CC50 [33]: 36 nM
selectivity ratio at 48 h [34]: 5.55
accumulation of high molecular weight poly-ubiquitinated proteins (densitometry) [35]: 1.41 fold increase
DNA fragmentation (sub G0/G1) [36]: caused DNA fragmentation on both cell lines
cell cycle profile [36]: did not alter the cell cycle profile
CC50 at 48 h [37]: 200 nM
PS externalization (Annexin V-FITC positive cells) [38]: significant PS externalization

O=C1C(=Cc2ccc(F)c(F)c2)CN(C(=O)C(Cl)Cl)CC1=Cc1ccc(F)c(F)c1 [compound 2608, 1-dichloroacetyl – 3,5-bis(3,4-difluorobenzylidene)-4-piperidone]
CC50 [1]: 1130 nM
selectivity ratio at 48 h [2]: 0.4
mitochondrial depolarization [3]: significant mitochondrial depolarization
caspase-3/7 activation [4]: significant caspase-3/7 activation
CC50 [5]: 47 nM
selectivity ratio at 48 h [6]: 9.68
CC50 at 48 h [7]: 120 nM
selectivity ratio at 48 h [8]: 25.1
CC50 [9]: 18.1 nM
CC50 [10]: 64 nM
selectivity ratio at 48 h [11]: 7.11
CC50 [12]: 16 nM
selectivity ratio at 48 h [13]: 28.4
selectivity ratio at 48 h [14]: 1.51
CC50 [15]: 301 nM
CC20 [16]: 39.7 nM
selectivity ratio at 48 h [17]: 22.8
CC50 [18]: 39.7 nM
selectivity ratio at 48 h [19]: 11.5
mitochondrial depolarization [20]: significant mitochondrial depolarization
CC50 [21]: 95 nM
selectivity ratio at 48 h [22]: 4.79
selectivity ratio at 48 h [23]: 2.6
CC50 at 48 h [23]: 175 nM
DNA fragmentation (sub G0/G1) [24]: induced DNA fragmentation
CC20 [25]: 761.6 nM
CC50 [25, 41]: 1900 nM
CC50 ([25]; COLO 205, 48 h): 424 nM
selectivity ratio at 48 h [26]: 1.07
caspase-3/7 activation [27]: significant caspase-3/7 activation
ROS accumulation [28]: Significant ROS
CC50 [29]: 14.4 nM
selectivity ratio at 48 h [30]: 31.6
ROS accumulation [31]: Significant ROS
PS externalization (Annexin V-FITC positive cells) [32]: significant PS externalization
CC50 [33]: 162 nM
selectivity ratio at 48 h [34]: 2.8
accumulation of high molecular weight poly-ubiquitinated proteins (densitometry) [35]: 0.40 fold increase
DNA fragmentation (sub G0/G1) [36]: but not in COLO 205
cell cycle profile [36]: did not alter the cell cycle profile
CC50 at 48 h [37]: 455 nM
PS externalization (Annexin V-FITC positive cells) [38]: significant PS externalization

CC(C)C[C@@H](C=O)NC(=O)[C@H](CC(C)C)NC(=O)[C@H](CC(C)C)NC(=O)OCc1ccccc1 [MG132, reference compound] (Cbz-Leu-Leu-Leu-aldehyde)
proteasome inhibition (poly-ubiquitinated proteins, in words) [39]: slight proteasome inhibition
accumulation of high molecular weight poly-ubiquitinated proteins (densitometry) [35]: 1 fold increase

OO [H20_2, hydrogen peroxide]
percentage of PS externalization [40]: 39%
